Measurements as given in ChEMBL document CHEMBL1212900, “Falcipain inhibitors: optimization studies of the 2-pyrimidinecarbonitrile lead series” (J Med Chem, 2010).

Key:
[1] = Inhibition of Plasmodium falciparum falcipain-3 expressed in Escherichia coli
How it was run: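 Refolded recombinant enzyme from E. coli, 2 nM, in 100 mM sodium acetate pH 5.5 with 500 μM CHAPS and 10 mM DTT, DMSO up to 1%. H-D-Val-Leu-Arg-AFC at 150 μM final. Reaction started by enzyme addition; fluorescence monitored 1 h at room temperature. IC50 derived from percent activity plotted against inhibitor concentration.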

[2] = Inhibition of Plasmodium falciparum falcipain-2 expressed in Escherichia coli
How it was run: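 Recombinant E. coli-expressed, refolded enzyme at 0.25 nM in 100 mM sodium acetate pH 5.5, 500 μM CHAPS, 10 mM DTT, DMSO ≤1%. Substrate H-D-Val-Leu-Arg-AFC at 30 μM final. Inhibitor dilutions mixed with substrate, enzyme added last; fluorescence followed 1 h at room temperature. IC50 from percent activity versus concentration.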

SMILES	IC50 [1] [µM]	IC50 [2] [µM]
CC(C)CN(NC(=O)c1ccc(-c2ccccc2)nc1)c1nc(C#N)ncc1Br	0.104	0.003
CC(C)CN(NC(=O)c1ccc(-c2ccc(Cl)cc2)o1)c1nc(C#N)ncc1Br	0.351	0.02
CC(C)CN(NC(=O)c1ccc(-c2cccc(C(F)(F)F)c2)o1)c1nc(C#N)ncc1Br	0.097	0.005
Cc1oc(-c2ccccc2)cc1C(=O)NN(CC(C)C)c1nc(C#N)ncc1Br	0.837	0.025
CC(C)CN(NC(=O)c1ccc(-c2ccccc2)s1)c1nc(C#N)ncc1Br	0.549	0.006
CC(C)CN(NC(=O)c1cc(-c2ccccc2)cs1)c1nc(C#N)ncc1Br	0.374	0.003
CC(C)CN(NC(=O)c1ncoc1-c1ccccc1)c1nc(C#N)ncc1Br	0.094	0.014
CC(C)CN(NC(=O)c1csc(-c2ccccc2)n1)c1nc(C#N)ncc1Cl	0.054	0.0015
CC(C)CN(NC(=O)c1csc(-c2ccccc2)n1)c1nc(C#N)ncc1Br	0.13	0.003
Cc1nc(-c2ccc3c(c2)CCO3)sc1C(=O)NN(CC(C)C)c1nc(C#N)ncc1Cl	0.95	0.003
CC(C)CN(NC(=O)c1cnc(-c2ccc3c(c2)CCO3)s1)c1nc(C#N)ncc1Cl	0.198	0.002
CC(C)CN(NC(=O)c1c[nH]c(-c2ccccc2)n1)c1nc(C#N)ncc1Br	0.146	0.004
CC(C)CN(NC(=O)c1cc(-c2ccccc2)no1)c1nc(C#N)ncc1Cl	0.12	0.002
CC(C)CN(NC(=O)c1cc(-c2ccccc2)no1)c1nc(C#N)ncc1Br	0.359	0.01
CC(C)CN(NC(=O)c1cccc(-c2ccncc2)c1)c1nc(C#N)ncc1Br	0.015	< 0.0005
CC(C)CN(NC(=O)c1cccc(-c2cncnc2)c1)c1nc(C#N)ncc1Br	0.012	< 0.0005
CC(C)CN(NC(=O)c1cncc(-c2ccccc2)c1)c1nc(C#N)ncc1Br	0.004	< 0.0005

SMILES	IC50 [1] [µM]	IC50 [2] [µM]
CC(C)CN(NC(=O)c1cncc(-c2ccccc2)c1)c1nc(C#N)ncc1Cl	0.026	0.0008
CC(C)CN(NC(=O)c1cc(-c2ccccc2)ncn1)c1nc(C#N)ncc1Cl	0.03	0.001
Cc1nc(-c2ccc(C(=O)NN(CC(C)C)c3nc(C#N)ncc3Br)cc2)cs1	0.164	0.0008
CC(C)CN(NC(=O)c1ccc(-n2cccn2)cc1)c1nc(C#N)ncc1Cl	0.148	0.008
CC(C)CN(NC(=O)c1ccc(-n2ccc(C(F)(F)F)n2)cc1)c1nc(C#N)ncc1Cl	0.144	0.002
CC(C)CN(NC(=O)c1ccc(-n2cncn2)cc1)c1nc(C#N)ncc1Br	0.052	0.003
CC(C)CN(NC(=O)c1ccc(-c2ccccc2)o1)c1nc(C#N)ncc1Br	0.039	0.001
Cc1nc(-c2ccccc2)sc1C(=O)NN(CC(C)C)c1nc(C#N)ncc1Br	0.999	0.406
Cc1nc(-c2ccc(C(F)(F)F)cc2)sc1C(=O)NN(CC(C)C)c1nc(C#N)ncc1Cl	1.54	0.012
COc1ccc(-c2cc(C(=O)NN(CC(C)C)c3nc(C#N)ncc3Br)no2)cc1	0.692	0.004
CC(C)CN(NC(=O)c1cnoc1-c1ccccc1)c1nc(C#N)ncc1Cl	0.128	0.008
Cc1c(C(=O)NN(CC(C)C)c2nc(C#N)ncc2Br)noc1-c1ccccc1	0.071	0.02
Cc1c(-c2ccccc2Cl)noc1C(=O)NN(CC(C)C)c1nc(C#N)ncc1Cl	0.571	0.1
CC(C)CN(NC(=O)c1cc(-c2ccccc2)[nH]n1)c1nc(C#N)ncc1Br	0.352	0.003
Cc1nc(-c2ccccc2)ncc1C(=O)NN(CC(C)C)c1nc(C#N)ncc1Br	0.165	0.002
CC(C)CN(NC(=O)c1ccc(-n2ccnc2)cc1)c1nc(C#N)ncc1Br	0.239	0.009
